Assay results reported in ChEMBL document CHEMBL1781999, “Lead optimization of aryl and aralkyl amine-based triazolopyrimidine inhibitors of Plasmodium falciparum dihydroorotate dehydrogenase with antimalarial activity in mice” (J Med Chem, 2011).
≈ marks a conversion by molar mass, not a printed value.

Columns and labels:
[1] = target: T1, Dihydroorotate dehydrogenase (Plasmodium falciparum, UniProt Q54A96); assay: Inhibition of His6-tagged recombinant Plasmodium falciparum dihydroorotate dehydrogenase expressed in Escherichia coli using L-dihydroorotate as substrate after 5 to 10 mins by DCIP dye-based assay
T1 sequence (Q54A96 whole entry): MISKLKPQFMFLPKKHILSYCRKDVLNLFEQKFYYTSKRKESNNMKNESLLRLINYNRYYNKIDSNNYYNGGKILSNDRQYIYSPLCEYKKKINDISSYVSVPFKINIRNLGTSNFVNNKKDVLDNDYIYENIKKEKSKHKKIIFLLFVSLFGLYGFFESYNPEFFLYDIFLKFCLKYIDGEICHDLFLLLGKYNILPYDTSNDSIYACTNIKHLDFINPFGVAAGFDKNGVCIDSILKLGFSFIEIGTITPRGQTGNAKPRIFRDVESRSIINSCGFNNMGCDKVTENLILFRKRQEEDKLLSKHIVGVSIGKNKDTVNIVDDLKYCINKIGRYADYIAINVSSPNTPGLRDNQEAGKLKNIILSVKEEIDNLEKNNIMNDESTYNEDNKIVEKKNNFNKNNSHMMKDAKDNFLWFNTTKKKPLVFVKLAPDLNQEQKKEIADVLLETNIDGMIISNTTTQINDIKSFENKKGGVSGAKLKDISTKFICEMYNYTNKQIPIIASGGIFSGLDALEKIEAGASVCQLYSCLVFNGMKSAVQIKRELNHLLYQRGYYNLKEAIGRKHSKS

[2] = Inhibition of His6-tagged recombinant Plasmodium berghei dihydroorotate dehydrogenase expressed in Escherichia coli using L-dihydroorotate as substrate after 5 to 10 mins by DCIP dye-based assay
[3] = system: Plasmodium falciparum; assay: Antimalarial activity against Plasmodium falciparum 3D7 infected in human A positive erythrocytes by [3H]hypoxanthine uptake assay in presence of serum in medium; assay type: functional, organism-based
Summary of the method: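 Growth read by [3H]-hypoxanthine uptake. Each concentration run in quadruplicate and fitted to a four-parameter variable-slope log[I]-response model for 50% growth inhibition.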

[4] = system: Liver; assay: Intrinsic clearance in mouse liver microsome assessed per mg of protein at 1 uM after 60 mins by LC-MS analysis; assay type: ADME; conditions: microsomes, 1 h
Summary of the method: (§1)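 Microsomal stability. Compound at 1 μM with liver microsomes (0.4 mg/mL protein) in 0.1 M phosphate pH 7.4 at 37 °C. Started with an NADPH-regenerating system plus MgCl2; controls lacked NADPH. Quenched with cold acetonitrile at time points up to 60 min. Parent loss measured by LC-MS and fitted to exponential decay to give CLint.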

[5] = Inhibition of His6-tagged recombinant Plasmodium berghei dihydroorotate dehydrogenase expressed in Escherichia coli using L-dihydroorotate as substrate after 10 to 15 mins by DCIP dye-based assay; conditions: in the assay text read “5 to 10 mins” for “10 to 15 mins”
Summary of the method: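 Truncated soluble enzyme lacking the N-terminal membrane domain. Final concentrations: 0.2 mM L-dihydroorotate, 0.02 mM CoQD, 0.12 mM DCIP. Reaction started with 10 nM enzyme and read at 600 nm for 5–10 min at 20 °C. Inhibitor 0.01–100 μM in 3-fold steps, in triplicate. IC50 from a three-parameter fit of vi/vo from initial rates.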

[6] = system: Liver microsomes; assay: (§2) Intrinsic clearance in human liver microsome assessed per mg of protein at 1 uM after 60 mins by LC-MS analysis; assay type: ADME; conditions: microsomes, 1 h, 1 µM
Summary of the method: as §1

[7] = target: Dihydroorotate dehydrogenase (quinone), mitochondrial (Homo sapiens, UniProt Q02127); assay: Inhibition of His6-tagged recombinant human dihydroorotate dehydrogenase expressed in Escherichia coli using L-dihydroorotate as substrate after 5 to 10 mins by DCIP dye-based assay
[8] = (§3) Plasma protein binding in human by albumin chromatographic method; assay type: ADME, cell-free; conditions: read-out: PPB (converted)
[9] = Aqueous solubility of the compound in phosphate buffer at pH 6.5; assay type: physicochemical
Summary of the method: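 Non-equilibrium solubility. Concentrated DMSO stocks were diluted into pH 6.5 phosphate buffer (final DMSO 1% v/v) and precipitation was monitored by nephelometry. Solubility is given as the concentration range just before a turbidity signal rose above background.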

[10] = Partition coefficient, log D of the compound at pH 7.4 by UV-HPLC analysis; conditions: octanol/water
[11] = Antimalarial activity against Plasmodium berghei ANKA NK65 infected in po dosed Swiss Webster mouse assessed as reduction of parasitemia level administered qd for 4 days measured 24 hrs after last dose by light microscopic analysis; assay type: functional
[12] = system: Mus musculus; assay: Toxicity in Swiss mouse assessed as adverse effect at 20 mg/kg, po measured after 24 hrs; assay type: organism-based; set-up: dose 20 mg/kg, route oral; conditions: in vivo
[13] = system: Mus musculus; assay: Cmax in Swiss mouse at 20 mg/kg, po measured after 24 hrs by LC-MS analysis; assay type: ADME, organism-based; set-up: dose 20 mg/kg, route oral; conditions: in vivo
Summary of the method: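 Non-fasted male Swiss outbred mice given a single oral gavage dose in 0.5% w/v sodium carboxymethylcellulose, 0.5% v/v benzyl alcohol, 0.4% v/v Tween 80. One mouse per time point, cardiac blood under isoflurane, sampling to 24 h. Plasma stabilized, acetonitrile-precipitated, quantified by LC-MS against blank-plasma standards; Cmax read from concentration-time profile.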

[14] = system: Mus musculus; assay: Time duration above 1 uM plasma concentration in Swiss mouse at 20 mg/kg, po; assay type: ADME, organism-based; set-up: dose 20 mg/kg, route oral; conditions: in vivo
Summary of the method: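 Non-fasted male Swiss outbred mice given a single gavage dose in suspension (0.5% Na-CMC, 0.5% benzyl alcohol, 0.4% Tween 80). One mouse per time point; blood taken by cardiac puncture under isoflurane into stabilizer over 24 h. Plasma measured by LC-MS; time above 1 μM read directly from the concentration-time profile.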

[15] = system: Plasma; assay: as §3; assay type: ADME, cell-free
[16] = as §2; assay type: ADME, microsomes; conditions: liver microsomes
Summary of the method: as §1

[17] = phosphate buffer, read-out: solubility

Chain of Dihydroorotate dehydrogenase (quinone), mitochondrial (Q02127 whole entry): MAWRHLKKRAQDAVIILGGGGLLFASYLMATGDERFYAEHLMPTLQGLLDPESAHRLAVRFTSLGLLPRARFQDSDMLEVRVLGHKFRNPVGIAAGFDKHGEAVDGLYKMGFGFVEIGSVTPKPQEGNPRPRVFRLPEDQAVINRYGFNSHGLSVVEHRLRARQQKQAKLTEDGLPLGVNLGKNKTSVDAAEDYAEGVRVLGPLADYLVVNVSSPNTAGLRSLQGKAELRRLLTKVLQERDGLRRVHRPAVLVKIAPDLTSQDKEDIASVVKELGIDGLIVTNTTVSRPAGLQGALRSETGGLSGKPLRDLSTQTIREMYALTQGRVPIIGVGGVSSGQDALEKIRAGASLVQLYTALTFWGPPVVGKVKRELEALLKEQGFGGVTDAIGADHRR

Compound | IC50 [1] [µM] | IC50 [2] [µM] | EC50 [3] [µM] | CL [4] [µL/min/mg] | IC50 [5] [µM] | CL [6] [µL/min/mg] | IC50 [7] [µM] | fraction unbound [8] | solubility [9, 17] [µM] | logD [10] | other results
Cc1cc(Nc2ccc(NC(C)(C)C)cc2)n2ncnc2n1 | > 50 | > 100 | > 5 |  |  |  |  |  |  |  | 
C#Cc1ccc(Nc2cc(C)nc3ncnn23)cc1 | 1.1 |  | 5.1 | 27 | 4.1 | 8 | > 100 | 0.182 | 100 (≈ 24.9 µg/mL) | 2.2 | 
C[C@H]1[C@H](OC(=O)CCC(=O)O)O[C@@H]2O[C@@]3(C)CC[C@H]4[C@H](C)CC[C@@H]1[C@@]24OO3 [ARTESUNATE] |  |  |  |  |  |  |  |  |  |  | ED50 [11]: 5.9 mg/kg
Cc1cc(Nc2ccc3sccc3c2)n2ncnc2n1 | 0.09 |  | 0.066 | 162 | 0.6 | 64 |  | 0.102 | 22 (≈ 6.19 µg/mL) | 2.6 | Activity [12]: Non-toxic; Cmax [13]: 400 nM
Cc1cc(Nc2ccc3c(c2)CCCC3)n2ncnc2n1 |  |  | 0.16 | 361 | 0.19 | 72 | > 100 | 0.045 | 89 (≈ 24.9 µg/mL) | 3.4 | Activity [12]: Non-toxic; Cmax [13]: 2200 nM; Time [14]: 1 h
Cc1cc(NCc2ccc(C(F)(F)F)cc2)n2ncnc2n1 | > 100 | > 100 |  |  |  |  |  |  |  |  | 
Cc1cc(Nc2ccc(C3CC3)cc2)n2ncnc2n1 | 0.42 |  | 1.4 | 287 | 2.9 | 53 | > 100 | 0.132 |  | 2.7 | solubility ([9]; buffer): > 377 µM
Cc1cc(Nc2ccc3c(c2)CCC3)n2ncnc2n1 | 0.22 |  | 0.8 | 341 | 1 | 77 | > 100 | 0.075 | 47 (≈ 12.5 µg/mL) | 2.9 | 
Cc1cc(NCCCc2ccccc2)n2ncnc2n1 | 26 | > 100 | 25 |  |  |  |  |  |  |  | 
O=C1C(O)=C([C@H]2CC[C@H](c3ccc(Cl)cc3)CC2)C(=O)c2ccccc21 [ATOVAQUONE] |  |  | 0.0015 |  |  |  |  |  |  |  | PPB [15]: 87%
Cc1cc(Nc2ccc(C(C)C)cc2)n2ncnc2n1 | 0.22 |  | 0.78 | 241 | 0.88 | 30 | > 100 | 0.087 | 47 (≈ 12.6 µg/mL) | 3 | Activity [12]: Non-toxic; Cmax [13]: 800 nM
C=Cc1ccc(Nc2cc(C)nc3ncnn23)cc1 |  |  | 0.34 | 168 | 4.5 | 32 | > 100 | 0.156 | 25 (≈ 6.28 µg/mL) | 2.4 | 
Cc1cc(NC2CCc3ccccc3C2)n2ncnc2n1 (stereo unspecified) | 0.54 |  | 1.8 | 35 | 2.3 | < 5 |  |  |  | 2.9 | Activity [12]: Non-toxic; Cmax [13]: 7800 nM; Time [14]: 6 h; solubility ([9]; buffer): > 358 µM
Cc1cc(Nc2ccc(N3CCOCC3)cc2)n2ncnc2n1 | > 100 | > 100 | > 10 |  |  |  |  |  |  |  | 
OC(c1cc(C(F)(F)F)nc2c(C(F)(F)F)cccc12)C1CCCCN1 (stereo unspecified) [MEFLOQUINE] |  |  |  |  |  |  |  |  |  |  | ED50 [11]: 3.8 mg/kg
Cc1cc(NC2CCc3cc(Cl)ccc3C2)n2ncnc2n1 (stereo unspecified) | 0.67 | 10 | 10 |  |  |  |  |  |  |  | 
Cc1cc(Nc2ccc(OCc3ccccc3)cc2)n2ncnc2n1 | 5.4 | > 100 | > 10 |  |  |  |  |  |  |  | 
Cc1cc(NC2Cc3ccccc3C2)n2ncnc2n1 | 0.5 |  | 0.4 | 32 | 2.4 | < 5 |  | 0.239 | 188 (≈ 49.9 µg/mL) | 2.5 | Activity [12]: Non-toxic; Cmax [13]: 500 nM
CCCCCCCCc1ccc(Nc2cc(C)nc3ncnn23)cc1 | > 50 | > 100 | > 5 |  |  |  |  |  |  |  | 
Cc1cc(NOc2ccccc2)n2ncnc2n1 | > 100 | > 100 |  |  |  |  |  |  |  |  | 
CCCc1c(C)nc2ncnn2c1Nc1ccc(C)cc1 | > 100 | > 100 | > 10 |  |  |  | > 100 |  |  |  | 
Cc1cc(Nc2ccc(C(F)(F)F)cc2)n2ncnc2n1 |  |  |  |  |  |  |  | 0.131 | 21 (≈ 6.16 µg/mL) | 2.5 | microsomal CLint at 1 µM [16]: 8 µL/min/mg
Cc1cc(Nc2ccc(C(C)(C)C)c(F)c2)n2ncnc2n1 | 0.035 | 0.11 | 0.097 | 68 |  | 32 |  | 0.036 |  | 3.5 | Activity [12]: Non-toxic; Cmax [13]: 250 nM; solubility ([9]; buffer): < 2.7 µM
